From ChEMBL document CHEMBL1138606, “The discovery of tropane derivatives as nociceptin receptor ligands for the management of cough and anxiety” (Bioorg Med Chem Lett, 2009) come the findings set out here.

SMILES strings stand for the structures. pEC50, pKi: −log10 of the molar value. The source made the active and inactive calls. No cut-off for these calls is given here.

Series [1] concerns the target T1, Nociceptin receptor (Homo sapiens, UniProt P41146). Put plainly: Displacement of [125I][Tyr14]nociceptin from human cloned NOP receptor expressed in CHO cells. Format: cell-based.
Series [2] addresses T2, Mu-type opioid receptor (Homo sapiens, UniProt P35372). Put plainly: Displacement of [3H]diprenorphine from human mu opioid receptor expressed in CHO cells. In kind it is cell-based.
Series [3] addresses T1, Nociceptin receptor. In words: Agonist activity at human NOP assessed as stimulation of GDP-induced [35S]GTPgammaS binding. Format: functional. The procedure, abridged:
(§1)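 Functional agonism measured as enhancement of [35S]GTPγS binding in the presence of GDP, using membranes from cells transfected with the receptor. Values are means of 2–3 experiments.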

Series [4] concerns the target T2, Mu-type opioid receptor. In words: Agonist activity at human mu opioid assessed as stimulation of GDP-induced [35S]GTPgammaS binding. Format: functional. The procedure, abridged:
as §1

Series [5] deals with T1, Nociceptin receptor. Put plainly: Agonist activity at human NOP assessed as stimulation of GDP-induced [35S]GTPgammaS binding at 10 uM. Format: functional. The method, boiled down:
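Functional agonism measured as enhancement of [35S]GTPγS binding in the presence of GDP, using membranes from cells transfected with the receptor. […] Values are means of 2–3 experiments.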

Series [6] deals with T3, Nuclear receptor subfamily 1 group I member 2 (Homo sapiens, UniProt O75469).
T3 sequence (O75469 whole entry): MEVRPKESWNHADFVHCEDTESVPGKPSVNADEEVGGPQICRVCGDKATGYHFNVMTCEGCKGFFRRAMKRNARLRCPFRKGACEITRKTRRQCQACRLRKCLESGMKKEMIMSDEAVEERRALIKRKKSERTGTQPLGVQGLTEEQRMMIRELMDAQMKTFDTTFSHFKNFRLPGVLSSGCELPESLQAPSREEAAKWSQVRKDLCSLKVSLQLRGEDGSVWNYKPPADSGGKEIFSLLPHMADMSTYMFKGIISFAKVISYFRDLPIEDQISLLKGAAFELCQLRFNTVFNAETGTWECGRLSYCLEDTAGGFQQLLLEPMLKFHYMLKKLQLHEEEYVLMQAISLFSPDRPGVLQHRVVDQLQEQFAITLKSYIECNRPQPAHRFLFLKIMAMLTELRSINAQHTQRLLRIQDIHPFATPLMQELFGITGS
In words: Activity at human PXR assessed as induction of CYP3A4 activity in human hepatocytes at 1 uM relative to rifampicin. In kind it is cell-based, Hepatocyte.

Series [7] deals with T2, Mu-type opioid receptor. Put plainly: Binding affinity to human mu opioid assessed as stimulation of GDP-induced [35S]GTPgammaS binding at 10 uM. Format: functional. The procedure, abridged:
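Agonist function read as enhancement of [35S]GTPγS binding to receptor-expressing membranes in the presence of GDP. Percent stimulation is given at 10 µM test compound. Values are means of at least 2–3 experiments.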

The next series deals with Cavia porcellus. In words: Antitussive activity against capsaicin-induced cough in po dosed Hartley guinea pig model after 2 hrs. Format: functional.

T2 sequence (P35372 whole entry): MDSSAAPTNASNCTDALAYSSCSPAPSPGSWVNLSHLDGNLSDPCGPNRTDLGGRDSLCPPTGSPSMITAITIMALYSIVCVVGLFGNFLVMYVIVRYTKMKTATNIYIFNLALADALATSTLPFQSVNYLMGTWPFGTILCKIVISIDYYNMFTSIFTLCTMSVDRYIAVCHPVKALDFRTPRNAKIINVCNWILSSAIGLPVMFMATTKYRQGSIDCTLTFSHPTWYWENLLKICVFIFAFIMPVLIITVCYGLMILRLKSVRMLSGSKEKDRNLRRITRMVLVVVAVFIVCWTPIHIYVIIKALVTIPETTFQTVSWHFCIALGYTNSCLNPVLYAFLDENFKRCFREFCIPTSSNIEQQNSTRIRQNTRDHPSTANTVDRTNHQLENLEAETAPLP
T1 sequence (P41146 whole entry): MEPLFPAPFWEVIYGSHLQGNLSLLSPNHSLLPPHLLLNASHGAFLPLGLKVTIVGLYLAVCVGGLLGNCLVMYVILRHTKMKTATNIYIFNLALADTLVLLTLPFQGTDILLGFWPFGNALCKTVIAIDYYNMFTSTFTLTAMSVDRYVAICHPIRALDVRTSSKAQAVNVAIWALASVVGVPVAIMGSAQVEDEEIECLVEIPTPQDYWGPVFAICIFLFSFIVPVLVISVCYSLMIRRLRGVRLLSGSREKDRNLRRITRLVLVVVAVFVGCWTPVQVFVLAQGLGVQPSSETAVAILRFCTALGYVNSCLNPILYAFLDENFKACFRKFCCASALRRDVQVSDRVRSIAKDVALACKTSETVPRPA

On to `N#CC1(c2ccccc2)CC2CCC(C1)N2C(c1ccccc1Cl)c1ccccc1Cl` (configuration not stated), for which, at Nociceptin receptor [1], the pKi was 7.00.

In the case of `COC1(c2ccccc2)CC2CCC(C1)N2C(c1ccccc1Cl)c1ccccc1Cl` (configuration not stated), the pKi on Nociceptin receptor [1] was 8.10; at Mu-type opioid receptor [2], 6.20. Also, the values for the pEC50 on Nociceptin receptor [3] and on Mu-type opioid receptor [4] were 7.30 and 6.26, respectively.

Consider `C[C@H]1CN(C(c2ccccc2)c2ccccc2)CC[C@@]1(O)c1ccccc1`, for which the pKi at Nociceptin receptor [1] is 5.80.

For `CNC(=O)NC1(c2ccccc2)CC2CCC(C1)N2C(c1ccccc1Cl)c1ccccc1Cl` (configuration not stated), the pKi at Nociceptin receptor [1] was 8.70; at Mu-type opioid receptor [2], 7.57.

Compound `FCC1(c2ccccc2)CC2CCC(C1)N2C(c1ccccc1Cl)c1ccccc1Cl` (configuration not stated) showed a negative-log Ki (pKi) at Nociceptin receptor [1] of 5.50.

Take `COC(=O)NC1(c2ccccc2)CC2CCC(C1)N2C(c1ccccc1Cl)c1ccccc1Cl` (configuration not stated): the figures for the negative-log Ki (pKi) on Nociceptin receptor [1] and at Mu-type opioid receptor [2] were 8.22 and 6.24, respectively. Also, the figures for the pEC50 on Nociceptin receptor [3] and on Mu-type opioid receptor [4] were 7.27 and 6.11, respectively.

Consider `C[C@@H]1CN(C(c2ccccc2)c2ccccc2)CC[C@@]1(O)c1ccccc1`, for which the Activity on Nociceptin receptor [5] was 70%. In addition, the results for the negative logarithm of the Ki (pKi) on Nociceptin receptor [1] and on Mu-type opioid receptor [2] were 6.85 and 6.13, respectively.

With `Cc1ccc(C(c2ccccc2Cl)N2C3CCC2CC(O)(c2ccncn2)C3)c(Cl)c1` (configuration not stated), the pKi at Nociceptin receptor [1] is 8.28; at Mu-type opioid receptor [2], 6.27. The pEC50 was 7.30 at Nociceptin receptor [3] and 5.77 on Mu-type opioid receptor [4].

Take `Clc1ccccc1C(c1ccccc1Cl)N1C2CCC1CC(c1ccccc1)(c1nc[nH]n1)C2` (configuration not stated): the pKi was 8.28 at Nociceptin receptor [1] and 7.00 at Mu-type opioid receptor [2].

`O=C(O)C1(c2ccccc2)CC2CCC(C1)N2C(c1ccccc1Cl)c1ccccc1Cl` (configuration not stated): the negative-log Ki (pKi) at Nociceptin receptor [1] was 8.52; at Mu-type opioid receptor [2] it was 6.91.

Regarding `OC1(c2cccnc2)CC2CCC(C1)N2C(c1ccccc1Cl)c1ccccc1Cl` (configuration not stated), the figures for the pKi at Nociceptin receptor [1] and at Mu-type opioid receptor [2] were 8.52 and 7.38, respectively.

Consider `Cc1ccnc(C2(O)C3CCC2CN(C(c2ccccc2Cl)c2ccccc2Cl)C3)c1` (configuration not stated), for which the pKi at Nociceptin receptor [1] is 6.41; on Mu-type opioid receptor [2] it was 5.45.

As to `COc1ccc(C2(C(N)=O)CC3CCC(C2)N3C(c2ccccc2Cl)c2ccccc2Cl)cc1` (configuration not stated), the pKi was 7.66 on Nociceptin receptor [1] and 7.23 on Mu-type opioid receptor [2]. In addition, the Ratio in series [6] is on record as 0.06.

On to `CC(O)CNC(=O)C1(c2ccccc2)CC2CCC(C1)N2C(c1ccccc1Cl)c1ccccc1Cl` (configuration not stated), for which the figures for the pKi at Nociceptin receptor [1] and on Mu-type opioid receptor [2] were 7.96 and 7.24, respectively. For the same compound, the Ratio in series [6] is 2.38.

Consider `Cc1ccc(C(c2ccccc2Cl)N2C3CCC2CC(O)(C2CCCN2Cc2ccccc2)C3)c(Cl)c1` (configuration not stated), for which the pKi is 7.85 on Nociceptin receptor [1] and 5.81 on Mu-type opioid receptor [2].

Consider `Cc1ccc(C(c2ccccc2Cl)N2C3CCC2CC(O)(CCCO)C3)c(Cl)c1` (configuration not stated), for which the pKi at Nociceptin receptor [1] was 8.13; on Mu-type opioid receptor [2] it was 6.51.

For the compound `CC(C)NC(=O)C1(c2ccccc2)CC2CCC(C1)N2C(c1ccccc1Cl)c1ccccc1Cl` (configuration not stated), the pKi on Nociceptin receptor [1] is 8.00; on Mu-type opioid receptor [2] it was 6.48. Moreover, in series [6], the Ratio was 2.21.

Consider `OC1(c2ccccc2)CC2CCCC(C1)N2C(c1ccccc1)c1ccccc1` (configuration not stated), for which the Activity on Nociceptin receptor [5] was 101%. In addition, the pKi on Nociceptin receptor [1] is 8.12; at Mu-type opioid receptor [2], 6.29.

As for `OC1(c2cccnn2)CC2CCC(C1)N2C(c1ccccc1Cl)c1ccccc1Cl` (stereo in doubt; 11c), the pKi was 8.00 on Nociceptin receptor [1] and 6.33 at Mu-type opioid receptor [2].

As for `CNC(=O)C1(c2ccccc2)CC2CCC(C1)N2C(c1ccccc1Cl)c1ccccc1Cl` (configuration not stated), the values for the pKi at Nociceptin receptor [1] and at Mu-type opioid receptor [2] were 8.31 and 7.30, respectively. Moreover, the Ratio in series [6] was determined as 1.29.

`Cc1ccc(C(c2ccccc2Cl)N2C3CCC2CC(O)(C2CCCC2)C3)c(Cl)c1` (configuration not stated): the results for the pKi on Nociceptin receptor [1] and at Mu-type opioid receptor [2] were 8.72 and 6.98, respectively. Further, the results for the pEC50 on Nociceptin receptor [3] and at Mu-type opioid receptor [4] were 7.80 and 6.15, respectively.

Take `NC(=O)C1(c2ccc(OC(F)(F)F)cc2)CC2CCC(C1)N2C(c1ccccc1Cl)c1ccccc1Cl` (configuration not stated): at Nociceptin receptor [1], the pKi was 6.55. Besides, the Ratio in series [6] was 0.1.

On to `O=C(NC1(c2ccccc2)CC2CCC(C1)N2C(c1ccccc1Cl)c1ccccc1Cl)C1CC1` (configuration not stated), for which the pKi on Nociceptin receptor [1] was 7.96; on Mu-type opioid receptor [2], 6.00. For the same compound, on Nociceptin receptor [3], the pEC50 was 7.46. Moreover, the Activity at Mu-type opioid receptor [7] came to 25%.

For `COCCNC(=O)C1(c2ccccc2)CC2CCC(C1)N2C(c1ccccc1Cl)c1ccccc1Cl` (configuration not stated), the pKi is 8.09 on Nociceptin receptor [1] and 7.22 on Mu-type opioid receptor [2]. Further, the Ratio in series [6] is recorded as 2.35.

Consider `COc1ccc(CC2(O)CC3CCC(C2)N3C(c2ccccc2Cl)c2ccc(C)cc2Cl)nc1` (configuration not stated), for which the figures for the pKi at Nociceptin receptor [1] and on Mu-type opioid receptor [2] were 7.89 and 6.42, respectively. In addition, the pEC50 at Nociceptin receptor [3] was 7.05. Besides, the Activity on Mu-type opioid receptor [7] came to 31%.

At Mu-type opioid receptor [2], `OC1(c2ccccc2)CC2CCC(C1)N2C(c1ccccc1)c1ccccc1` (configuration not stated) had a pKi of 7.03. The outcome in the series with Cavia porcellus was inactive.

`OC1CC2CCC(C1)N2C(c1ccccc1Cl)c1ccccc1Cl` (stereo in doubt; 12a) had a pKi on Nociceptin receptor [1] of 5.96.

Take `CCNC(=O)C1(c2ccccc2)CC2CCC(C1)N2C(c1ccccc1Cl)c1ccccc1Cl` (configuration not stated): the values for the pKi on Nociceptin receptor [1] and at Mu-type opioid receptor [2] were 8.15 and 6.67, respectively. In addition, the Ratio in series [6] amounted to 1.49.

Take `OC1(c2cccnc2)C2CCC1CN(C(c1ccccc1Cl)c1ccccc1Cl)C2` (configuration not stated): the pKi at Nociceptin receptor [1] is 6.04; at Mu-type opioid receptor [2], 5.14.

Turning to `OCC1(c2ccccc2)CC2CCC(C1)N2C(c1ccccc1Cl)c1ccccc1Cl` (configuration not stated), the pKi was 8.22 at Nociceptin receptor [1] and 6.20 at Mu-type opioid receptor [2]. Also, the pEC50 at Nociceptin receptor [3] is 6.87; at Mu-type opioid receptor [4], 5.67.

At Nociceptin receptor [1], `NC(=O)c1ccc(C2(C(N)=O)CC3CCC(C2)N3C(c2ccccc2Cl)c2ccccc2Cl)cc1` (configuration not stated) had a pKi of 6.17. In series [6], the Ratio worked out at 0.05.

With `NC(=O)C1(c2ccc(Cl)cc2)CC2CCC(C1)N2C(c1ccccc1Cl)c1ccccc1Cl` (configuration not stated), the pKi at Nociceptin receptor [1] is 7.51; at Mu-type opioid receptor [2], 7.26. The Ratio in series [6] came to 0.05.

Regarding `O/N=C/C1(c2ccccc2)CC2CCC(C1)N2C(c1ccccc1Cl)c1ccccc1Cl` (configuration not stated), the pKi at Nociceptin receptor [1] was 7.70; at Mu-type opioid receptor [2] it was 6.22. For the same compound, the pEC50 at Nociceptin receptor [3] is 6.97. The Activity at Mu-type opioid receptor [7] was determined as 29%.

`NC(=O)C1(c2ccc(Br)cc2)CC2CCC(C1)N2C(c1ccccc1Cl)c1ccccc1Cl` (configuration not stated) showed a pKi at Nociceptin receptor [1] of 7.40. Also, the Ratio in series [6] is recorded as 0.05.

The compound `OC1(c2cncs2)CC2CCC(C1)N2C(c1ccccc1Cl)c1ccccc1Cl` (stereo in doubt; 12b) showed a pKi at Nociceptin receptor [1] of 5.52.

Turning to `NC1(c2ccccc2)CC2CCC(C1)N2C(c1ccccc1Cl)c1ccccc1Cl` (configuration not stated), the pKi at Nociceptin receptor [1] was 8.40; at Mu-type opioid receptor [2], 6.34. The negative-log EC50 (pEC50) is 7.12 on Nociceptin receptor [3] and 5.34 at Mu-type opioid receptor [4].

Turning to `Cc1ccc(C(c2ccccc2Cl)N2C3CCC2CC(O)(C2=NCCCN2)C3)c(Cl)c1` (configuration not stated), the pKi on Nociceptin receptor [1] was 8.52; at Mu-type opioid receptor [2] it was 6.21. For the same compound, the pEC50 at Nociceptin receptor [3] is 7.21. Moreover, the Activity at Mu-type opioid receptor [7] turned out to be 29%.

`OC1(c2cccnn2)CC2CCC(C1)N2C(c1ccccc1Cl)c1ccccc1Cl` (stereo in doubt; 12c): the pKi on Nociceptin receptor [1] is 5.42.

`OC1(c2cncs2)CC2CCC(C1)N2C(c1ccccc1Cl)c1ccccc1Cl` (stereo in doubt; 11b): the pKi at Nociceptin receptor [1] was 7.72; at Mu-type opioid receptor [2] it was 5.83.

With `Cc1ccc(C(c2ccccc2Cl)N2C3CCC2CC(O)(c2cccc(F)c2)C3)c(Cl)c1` (configuration not stated), the pKi was 8.57 at Nociceptin receptor [1] and 7.24 at Mu-type opioid receptor [2]. The results for the pEC50 on Nociceptin receptor [3] and at Mu-type opioid receptor [4] were 7.80 and 6.05, respectively.

`Cc1ccc(C(c2ccccc2Cl)N2C3CCC2CC(O)(C2CCNC2=O)C3)c(Cl)c1` (configuration not stated): the figures for the pKi at Nociceptin receptor [1] and at Mu-type opioid receptor [2] were 8.44 and 6.11, respectively. Moreover, the pEC50 at Nociceptin receptor [3] is 7.32. In addition, the Activity at Mu-type opioid receptor [7] amounted to 60%.

Regarding `Cc1ccnc(C2(O)CC3CCC(C2)N3C(c2ccccc2Cl)c2ccc(C)cc2Cl)c1` (configuration not stated), the pKi on Nociceptin receptor [1] was 8.14; on Mu-type opioid receptor [2], 6.15.

For `OC1CC2CCC(C1)N2C(c1ccccc1Cl)c1ccccc1Cl` (stereo in doubt; 11a), on Nociceptin receptor [1], the pKi was 6.70.
